# Source: ChEMBL document CHEMBL3585281, “Antibacterial Labdane Diterpenoids from Vitex vestita” (2015)
# Columns and labels:
# Format in all cases: functional
# Enterococcus faecalis [1] = test: Antibacterial activity against Enterococcus faecalis N520 after 18 hrs by agar dilution method; conditions: N520, 18 h
# Procedure, shortened: (§1)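 Agar-dilution MIC against Gram-positive strains. Compounds in DMSO, geometric dilutions giving final 100−0.75 mg/L in Mueller Hinton agar. Strains grown 18 h at 37 °C in trypticase soy broth, diluted in sterile water, spotted by Steers inoculator (about 1000 UFC/spot). Plates incubated 18 h at 37 °C; DMSO blank; ofloxacin positive control. MIC = lowest concentration with no visible growth.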
# Enterococcus faecalis [2] = test: Antibacterial activity against Enterococcus faecalis CIP 103214 after 18 hrs by agar dilution method; conditions: CIP 103214, 18 h; procedure, shortened: as §1
# [3] = system: Staphylococcus epidermidis; test: Antibacterial activity against Staphylococcus epidermidis CIP 53124 after 18 hrs by agar dilution method; conditions: CIP 53124, 18 h; procedure, shortened: as §1
# Staphylococcus aureus [4] = test: Antibacterial activity against Staphylococcus aureus CIP 53156 after 18 hrs by agar dilution method; conditions: CIP 53156, 18 h; procedure, shortened: as §1
# Enterococcus durans = test: Antibacterial activity against Enterococcus durans CIP 104999 after 18 hrs by agar dilution method; conditions: CIP 104999, 18 h; procedure, shortened: as §1
# Enterococcus gallinarum [5] = test: Antibacterial activity against Enterococcus gallinarum CIP 105985 after 18 hrs by agar dilution method; conditions: CIP 105985, 18 h; procedure, shortened: as §1
# Mammaliicoccus sciuri = test: Antibacterial activity against Staphylococcus sciuri N993 after 18 hrs by agar dilution method; conditions: N993, 18 h; procedure, shortened: as §1
# Corynebacterium striatum = test: Antibacterial activity against Corynebacterium striatum N840 after 18 hrs by agar dilution method; conditions: N840, 18 h; procedure, shortened: as §1
# Staphylococcus aureus [6] = test: Antibacterial activity against Staphylococcus aureus ATCC 25923 after 18 hrs by agar dilution method; conditions: ATCC 25923, 18 h; procedure, shortened: as §1
# MRC5 [7] = test: Cytotoxicity against human MRC5 cells assessed as growth inhibition at 10^-5 M after 72 hrs by MTS assay relative to control; conditions: MRC5, 72 h, read-out: GI
# Procedure, shortened: (§2)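 Cells from ATCC; HCT-116 grown in RPMI 1640 and MRC5 in DMEM, each with 10% FCS and 1% glutamine, 37 °C, 5% CO2. Seeded at 2.5 × 10^3 cells/well, cultured 24 h, then exposed to compounds at 1 and 10 μM final for 72 h. MTS read-out, absorbance 490 nm; percent index from treated/control OD490 × 100, three experiments.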
# Enterococcus faecalis [8] = test: Antibacterial activity against Enterococcus faecalis N518 after 18 hrs by agar dilution method; conditions: N518, 18 h; procedure, shortened: as §1
# [9] = system: Staphylococcus saprophyticus; test: Antibacterial activity against Staphylococcus saprophyticus E260 after 18 hrs by agar dilution method; conditions: E260, 18 h; procedure, shortened: as §1
# Staphylococcus aureus [10] = test: Antibacterial activity against Staphylococcus aureus CIP 7625 after 18 hrs by agar dilution method; conditions: CIP 7625, 18 h; procedure, shortened: as §1
# MRC5 [11] = test: Cytotoxicity against human MRC5 cells assessed as growth inhibition at 10^-6 M after 72 hrs by MTS assay relative to control; conditions: MRC5, 72 h, read-out: GI; procedure, shortened: as §2
# Bacillus cereus [12] = test: Antibacterial activity against Bacillus cereus N349 after 18 hrs by agar dilution method; conditions: N349, 18 h; procedure, shortened: as §1
# Listeria innocua = test: Antibacterial activity against Listeria innocua E044 after 18 hrs by agar dilution method; conditions: E044, 18 h; procedure, shortened: as §1
# Enterococcus faecium [13] = test: Antibacterial activity against Enterococcus faecium CIP 103014 after 18 hrs by agar dilution method; conditions: CIP 103014, 18 h; procedure, shortened: as §1
# [14] = system: Staphylococcus intermedius; test: Antibacterial activity against Staphylococcus intermedius N987 after 18 hrs by agar dilution method; conditions: N987, 18 h; procedure, shortened: as §1
# Listeria monocytogenes [15] = test: Antibacterial activity against Listeria monocytogenes N851 after 18 hrs by agar dilution method; conditions: N851, 18 h; procedure, shortened: as §1
# Enterococcus faecium [16] = test: Antibacterial activity against Enterococcus faecium CIP 107387 after 18 hrs by agar dilution method; conditions: CIP 107387, 18 h; procedure, shortened: as §1
# Staphylococcus aureus [17] = test: Antibacterial activity against Staphylococcus aureus ATCC 9144 oxford after 18 hrs by agar dilution method; procedure, shortened: as §1
# Bacillus cereus [18] = test: Antibacterial activity against Bacillus cereus N258 after 18 hrs by agar dilution method; conditions: N258, 18 h; procedure, shortened: as §1
# [19] = system: Staphylococcus lugdunensis; test: Antibacterial activity against Staphylococcus lugdunensis ATCC 43809 after 18 hrs by agar dilution method; conditions: ATCC 43809, 18 h; procedure, shortened: as §1
# Enterococcus faecium [20] = test: Antibacterial activity against Enterococcus faecium N507 after 18 hrs by agar dilution method; conditions: N507, 18 h; procedure, shortened: as §1
# Streptococcus agalactiae = test: Antibacterial activity against Streptococcus agalactiae CIP 103227 after 18 hrs by agar dilution method; conditions: ATCC 13813, 18 h; procedure, shortened: as §1
# Enterococcus faecium [21] = test: Antibacterial activity against Enterococcus faecium N823 after 18 hrs by agar dilution method; conditions: N823, 18 h; procedure, shortened: as §1
# Listeria monocytogenes [22] = test: Antibacterial activity against Listeria monocytogenes N836 after 18 hrs by agar dilution method; conditions: N836, 18 h; procedure, shortened: as §1
# Bacillus cereus [23] = test: Antibacterial activity against Bacillus cereus CIP 6624 after 18 hrs by agar dilution method; conditions: CIP 6624, 18 h; procedure, shortened: as §1
# Enterococcus faecalis [24] = test: Antibacterial activity against Enterococcus faecalis N491 after 18 hrs by agar dilution method; conditions: N491, 18 h; procedure, shortened: as §1
# HCT-116 [25] = test: Cytotoxicity against human HCT116 cells assessed as growth inhibition at 10^-6 M after 72 hrs by MTS assay relative to control; conditions: HCT-116, 72 h, read-out: GI; procedure, shortened: as §2
# Listeria monocytogenes [26] = test: Antibacterial activity against Listeria monocytogenes N783 after 18 hrs by agar dilution method; conditions: N783, 18 h; procedure, shortened: as §1
# [27] = system: Staphylococcus haemolyticus; test: Antibacterial activity against Staphylococcus haemolyticus CIP 8156 after 18 hrs by agar dilution method; conditions: CIP 8156, 18 h; procedure, shortened: as §1
# Enterococcus avium = test: Antibacterial activity against Enterococcus avium CIP 104053 after 18 hrs by agar dilution method; conditions: CIP 104053, 18 h; procedure, shortened: as §1
# Bacillus spizizenii = test: Antibacterial activity against Bacillus subtilis ATCC 6633 after 18 hrs by agar dilution method; conditions: ATCC 6633, 18 h; procedure, shortened: as §1
# Listeria monocytogenes [28] = test: Antibacterial activity against Listeria monocytogenes CIP 103575 after 18 hrs by agar dilution method; conditions: CIP 103575, 18 h; procedure, shortened: as §1
# Enterococcus hirae = test: Antibacterial activity against Enterococcus hirae CIP 5855 after 18 hrs by agar dilution method; conditions: CIP 5855, 18 h; procedure, shortened: as §1
# [29] = system: Enterococcus casseliflavus; test: Antibacterial activity against Enterococcus casseliflavus CIP 103018 after 18 hrs by agar dilution method; conditions: CIP 103018, 18 h; procedure, shortened: as §1
# Staphylococcus aureus [30] = test: Antibacterial activity against Staphylococcus aureus CIP 5710 after 18 hrs by agar dilution method; conditions: CIP 5710, 18 h; procedure, shortened: as §1
# Staphylococcus aureus [31] = test: Antibacterial activity against Staphylococcus aureus CRBIP 2121 after 18 hrs by agar dilution method; conditions: CRBIP 2121, 18 h; procedure, shortened: as §1
# Enterococcus faecium [32] = test: Antibacterial activity against Enterococcus faecium N490 after 18 hrs by agar dilution method; conditions: N490, 18 h; procedure, shortened: as §1
# Enterococcus gallinarum [33] = test: Antibacterial activity against Enterococcus gallinarum N489 after 18 hrs by agar dilution method; conditions: N489, 18 h; procedure, shortened: as §1
# [34] = system: Staphylococcus saprophyticus; test: Antibacterial activity against Staphylococcus saprophyticus CIP 76125 after 18 hrs by agar dilution method; conditions: CIP 76125, 18 h; procedure, shortened: as §1
# Enterococcus gallinarum [35] = test: Antibacterial activity against Enterococcus gallinarum N492 after 18 hrs by agar dilution method; conditions: N492, 18 h; procedure, shortened: as §1
# [36] = system: Enterococcus casseliflavus; test: Antibacterial activity against Enterococcus casseliflavus N487 after 18 hrs by agar dilution method; conditions: N487, 18 h; procedure, shortened: as §1
# Enterococcus faecalis [37] = test: Antibacterial activity against Enterococcus faecalis CIP 104676 after 18 hrs by agar dilution method; conditions: CIP 104676, 18 h; procedure, shortened: as §1
# Staphylococcus aureus [38] = test: Antibacterial activity against Staphylococcus aureus CIP 483 after 18 hrs by agar dilution method; conditions: CIP 483, 18 h; procedure, shortened: as §1
# Staphylococcus aureus [39] = test: Antibacterial activity against Staphylococcus aureus CIP 53154 after 18 hrs by agar dilution method; conditions: CIP 53154, 18 h; procedure, shortened: as §1
# Enterococcus faecium [40] = test: Antibacterial activity against Enterococcus faecium N733 after 18 hrs by agar dilution method; conditions: N733, 18 h; procedure, shortened: as §1
# Bacillus cereus [41] = test: Antibacterial activity against Bacillus cereus N190 after 18 hrs by agar dilution method; conditions: N190, 18 h; procedure, shortened: as §1
# HCT-116 [42] = test: Cytotoxicity against human HCT116 cells assessed as growth inhibition at 10^-5 M after 72 hrs by MTS assay relative to control; conditions: HCT-116, 72 h, read-out: GI; procedure, shortened: as §2
compound,measurement,setting,value
C=C1CC[C@H]2C(C)(C)CCC[C@]2(C)[C@H]1C[C@H](O)C1=CC(=O)OC1O (stereo not given in full),MIC,Enterococcus faecalis [1],96 µM
same,MIC,Enterococcus faecalis [2],> 96 µM
same,MIC,[3],48 µM
same,MIC,Staphylococcus aureus [4],48 µM
same,MIC,Enterococcus durans,48 µM
same,MIC,Enterococcus gallinarum [5],> 96 µM
same,MIC,Mammaliicoccus sciuri,96 µM
same,MIC,Corynebacterium striatum,96 µM
same,MIC,Staphylococcus aureus [6],48 µM
same,inhibition of growth at 10 µM,MRC5 [7],67%
same,MIC,Enterococcus faecalis [8],> 96 µM
same,MIC,[9],48 µM
same,MIC,Staphylococcus aureus [10],48 µM
same,inhibition of growth at 1 µM,MRC5 [11],19%
same,MIC,Bacillus cereus [12],24 µM
same,MIC,Listeria innocua,> 96 µM
same,MIC,Enterococcus faecium [13],> 96 µM
same,MIC,[14],24 µM
same,MIC,Listeria monocytogenes [15],96 µM
same,MIC,Enterococcus faecium [16],> 96 µM
same,MIC,Staphylococcus aureus [17],48 µM
same,MIC,Bacillus cereus [18],24 µM
same,MIC,[19],48 µM
same,MIC,Enterococcus faecium [20],> 96 µM
same,MIC,Streptococcus agalactiae,24 µM
same,MIC,Enterococcus faecium [21],> 96 µM
same,MIC,Listeria monocytogenes [22],96 µM
same,MIC,Bacillus cereus [23],24 µM
same,MIC,Enterococcus faecalis [24],96 µM
same,inhibition of growth at 1 µM,HCT-116 [25],1%
same,MIC,Listeria monocytogenes [26],96 µM
same,MIC,[27],24 µM
same,MIC,Enterococcus avium,96 µM
same,MIC,Bacillus spizizenii,12 µM
same,MIC,Listeria monocytogenes [28],96 µM
same,MIC,Enterococcus hirae,> 96 µM
same,MIC,[29],> 96 µM
same,MIC,Staphylococcus aureus [30],48 µM
same,MIC,Staphylococcus aureus [31],48 µM
same,MIC,Enterococcus faecium [32],> 96 µM
same,MIC,Enterococcus gallinarum [33],96 µM
same,MIC,[34],48 µM
same,MIC,Enterococcus gallinarum [35],96 µM
same,MIC,[36],> 96 µM
same,MIC,Enterococcus faecalis [37],96 µM
same,MIC,Staphylococcus aureus [38],48 µM
same,MIC,Staphylococcus aureus [39],48 µM
same,MIC,Enterococcus faecium [40],> 96 µM
same,MIC,Bacillus cereus [41],24 µM
same,inhibition of growth at 10 µM,HCT-116 [42],90%
